Here are results for 16 compounds from ChEMBL document CHEMBL1136531, “Sphingomyelin analogues as inhibitors of sphingomyelinase” (Bioorg Med Chem Lett, 2003).

In the assay the target is T1, Sphingomyelin phosphodiesterase 2 (Rattus norvegicus, UniProt Q9ET64).
T1 sequence (Q9ET64 whole entry): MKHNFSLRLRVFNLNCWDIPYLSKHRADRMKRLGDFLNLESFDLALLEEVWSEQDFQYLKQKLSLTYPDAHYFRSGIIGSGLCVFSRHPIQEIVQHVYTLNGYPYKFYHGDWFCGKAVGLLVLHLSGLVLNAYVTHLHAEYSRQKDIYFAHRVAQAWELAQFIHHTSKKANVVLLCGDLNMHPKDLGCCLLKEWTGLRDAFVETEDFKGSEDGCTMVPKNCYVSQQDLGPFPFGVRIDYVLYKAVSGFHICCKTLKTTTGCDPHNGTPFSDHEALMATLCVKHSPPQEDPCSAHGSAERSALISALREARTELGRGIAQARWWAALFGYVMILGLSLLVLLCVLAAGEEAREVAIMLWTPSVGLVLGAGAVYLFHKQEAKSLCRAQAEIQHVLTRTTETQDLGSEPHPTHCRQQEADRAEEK
The experiment in a line: Inhibitory concentration against the membrane neutral magnesium-dependent Sphingomyelinase (N-SMase) using rat brain microsomes as the enzyme source. In outline:
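Rat brain microsomes served as the enzyme source and were incubated 25 min at 37 °C with 0.3mM ¹⁴C-labelled sphingomyelin in 100 mM Tris–HCl (pH 7.5), 20 mM MgCl₂ and 0.25% Triton X-100, across a range of inhibitor concentrations. Released radioactive phosphorylcholine was separated by chloroform/methanol (2/1) extraction and counted by scintillation in the aqueous phase. IC₅₀ was derived from these counts.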

Take `CCCCCCCCCCCCC/C=C/[C@@H](O)[C@H](COC(=O)NCc1ccncc1)NC(=O)OC(C)(C)C`: the IC50 was over 100 µM.

`CCCCCCCCCCCCC/C=C/[C@@H](O)[C@H](COC(=O)NCC[N+](C)(C)C)NC(=O)C(C)(C)C` gave a 50% inhibitory concentration (IC50) of 8.7 µM.

Compound `CCCCCCCCCCCCC/C=C/[C@@H](O)[C@H](COC(=O)NCCN(C)C)NC(=O)C(C)(C)C` gave a 50% inhibitory concentration (IC50) of 4.1 µM.

As for `CCCCCCCCCCCCC/C=C/[C@@H](O)[C@H](COC(=O)NCCC(C)(C)C)NC(=O)C(C)(C)C`, the half-maximal inhibitory concentration (IC50) was determined as 77 µM.

In the case of `CCCCCCCCCCCCC/C=C/[C@@H](O)[C@H](COC(=O)NCc1ccncc1)NC(=O)CCCCCCCCCCCCCCCCC`, the IC50 is over 100 µM.

In turn, `CCCCCCCCCCCCC/C=C/[C@@H](O)[C@H](COC(=O)NCc1ccc(N(C)C)cc1)NC(=O)C(C)(C)C` came in with an IC50 of 8.2 µM.

In the case of `CCCCCCCCCCCCC/C=C/[C@@H](O)[C@H](COC(=O)NCCCN(C)C)NC(=O)C(C)(C)C`, half-maximal inhibition (IC50) required 4.9 µM.

Take `CCCCCCCCCCCCC/C=C/[C@@H](O)[C@H](COC(=O)NCc1ccncc1)NC(C)=O`: the concentration for half-maximal inhibition (IC50) was over 100 µM.

Compound `CCCCCCCCCCCCC/C=C/[C@@H](O)[C@H](COC(=O)Nc1ccccn1)NC(=O)C(C)(C)C` came in with an IC50 of 7.9 µM.

Consider `CCCCCCCCCCCCC/C=C/[C@@H](O)[C@H](COC(=O)NCc1ccncc1)NC(=O)C(C)C`, for which half-maximal inhibition (IC50) was put at 1.8 µM.

The compound `CCCCCCCCCCCCC/C=C/[C@@H](O)[C@H](COC(=O)NCCN(C(C)C)C(C)C)NC(=O)C(C)(C)C` returned a concentration for half-maximal inhibition (IC50) of 18 µM.

Regarding `CCCCCCCCCCCCC/C=C/[C@@H](O)[C@H](COC(=O)NCc1ccccn1)NC(=O)C(C)(C)C`, the IC50 stood at 5 µM.

Consider `CCCCCCCCCCCCC/C=C/[C@@H](O)[C@H](COC(=O)NCCc1ccccn1)NC(=O)C(C)(C)C`, for which it took 8.4 µM to reach half-maximal inhibition (IC50).

The compound `CCCCCCCCCCCCC/C=C/[C@@H](O)[C@H](COC(=O)NCc1cccnc1)NC(=O)C(C)(C)C` displayed a 50% inhibitory concentration (IC50) of 2.1 µM.

As for `CCCCCCCCCCCCC/C=C/[C@@H](O)[C@H](COC(=O)CCCN(C)C)NC(=O)C(C)(C)C`, the 50% inhibitory concentration (IC50) was determined as 31 µM.

For `CCCCCCCCCCCCC/C=C/C(O)C(N)COC(=O)NCc1ccncc1` (single isomer, unassigned), the 50% inhibitory concentration (IC50) was over 100 µM.

As a reminder, the IC50 is the point on the concentration scale where inhibition reaches its midpoint. A low value points to greater potency.
